According to ChEMBL document CHEMBL3808288, “Identification and in Vivo Evaluation of Liver X Receptor β-Selective Agonists for the Potential Treatment of Alzheimer's Disease” (J Med Chem, 2016):
≈ marks a conversion by molar mass, not a printed value. Calls of active or inactive are those of the source. The calls are words filed in the database; no cut-off is given here.

Key:
[1] = target: T1, Oxysterols receptor LXR-alpha (Homo sapiens) (UniProt Q13133); experiment: (§1) Agonist activity at LXRalpha (unknown origin) expressed in human HepG2 cells co-expressing ABCA1 promoter measured after 48 hrs by cell-based transactivation assay
T1 sequence (whole entry): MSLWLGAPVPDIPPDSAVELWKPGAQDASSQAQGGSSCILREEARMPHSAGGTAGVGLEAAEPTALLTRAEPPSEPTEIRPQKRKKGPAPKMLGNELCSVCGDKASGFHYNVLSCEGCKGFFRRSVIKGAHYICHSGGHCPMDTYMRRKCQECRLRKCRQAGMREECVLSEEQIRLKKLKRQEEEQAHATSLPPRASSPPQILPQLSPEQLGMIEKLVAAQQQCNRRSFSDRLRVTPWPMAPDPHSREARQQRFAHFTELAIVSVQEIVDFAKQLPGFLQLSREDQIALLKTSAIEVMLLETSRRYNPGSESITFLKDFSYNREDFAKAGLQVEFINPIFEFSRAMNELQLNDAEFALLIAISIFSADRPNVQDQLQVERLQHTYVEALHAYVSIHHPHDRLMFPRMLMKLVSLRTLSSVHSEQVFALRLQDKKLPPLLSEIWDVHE

[2] = target: T2, Oxysterols receptor LXR-alpha (Homo sapiens, UniProt Q13133); experiment: as §1
T2 sequence (Q13133 whole entry): T1 sequence (whole entry)

[3] = target: T3, Oxysterols receptor LXR-beta (Homo sapiens) (UniProt P55055); experiment: (§2) Agonist activity at LXRbeta (unknown origin) expressed in human H4 cells co-expressing ABCA1 promoter measured after 48 hrs by cell-based transactivation assay
T3 sequence (whole entry): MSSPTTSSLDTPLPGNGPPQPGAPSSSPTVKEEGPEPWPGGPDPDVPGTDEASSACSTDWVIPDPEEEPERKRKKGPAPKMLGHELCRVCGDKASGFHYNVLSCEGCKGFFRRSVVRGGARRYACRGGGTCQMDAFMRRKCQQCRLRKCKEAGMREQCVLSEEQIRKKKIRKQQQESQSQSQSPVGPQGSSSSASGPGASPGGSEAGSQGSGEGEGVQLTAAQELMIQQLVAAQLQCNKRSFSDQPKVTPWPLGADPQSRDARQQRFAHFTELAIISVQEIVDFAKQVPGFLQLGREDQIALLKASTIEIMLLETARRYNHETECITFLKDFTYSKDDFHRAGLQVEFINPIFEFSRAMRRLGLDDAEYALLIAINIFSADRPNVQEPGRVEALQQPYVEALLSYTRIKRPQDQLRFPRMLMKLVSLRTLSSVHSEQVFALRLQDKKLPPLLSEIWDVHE

[4] = target: T4, Oxysterols receptor LXR-beta (Homo sapiens, UniProt P55055); experiment: as §2
T4 sequence (P55055 whole entry): T3 sequence (whole entry)

Rhesus monkey [5] = experiment: Increase in lipid level in serum of rhesus monkey at 10 to 20 mg/kg, po qd for 2 weeks; format: ADME, organism-based, Macaca mulatta; settings: in vivo, 336 h
[6] = target: T1, Oxysterols receptor LXR-alpha (Homo sapiens); experiment: (§3) Partial agonist activity at LXRalpha (unknown origin) expressed in human HepG2 cells co-expressing ABCA1 promoter measured after 48 hrs by cell-based transactivation assay
Summary of the method: (§4)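 Cell-based transactivation assay using endogenous LXRβ or LXRα. The read-out was EC50 and Emax, with Emax expressed relative to a full agonist control set at 100%.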

[7] = target: T2, Oxysterols receptor LXR-alpha; experiment: as §3; summary of the method: as §4
[8] = Solubility of the compound at pH 2; format: physicochemical; settings: buffer
[9] = Protein binding in rhesus monkey plasma; format: ADME, cell-free, Macaca mulatta; settings: read-out: PPB (converted)
Rhesus monkey [10] = experiment: Increase in amyloid beta40 in CSF of rhesus monkey at 20 mg/kg, po administered for 2 weeks; format: functional, Macaca mulatta
Rhesus monkey [11] = experiment: Decrease in ratio of HDL to LDL level in rhesus monkey plasma at 10 to 20 mg/kg, po qd for 2 weeks; format: ADME, organism-based, Macaca mulatta; settings: in vivo, 336 h
Summary of the method: (§5)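 Rhesus monkeys were dosed orally once daily for 2 weeks. LDL and HDL cholesterol were measured in serum at trough after the last dose and compared with baseline serum samples taken before dosing.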

Mus musculus [12] = experiment: Toxicity in Tg2576 transgenic mouse assessed as change in plasma triglyceride level at 50 mg/kg, sc dosed for 3 weeks; format: organism-based; settings: in vivo, 504 h
Summary of the method: (§6)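 12-month-old Tg2576 mice were dosed subcutaneously for three weeks. Brain was assayed for ABCA1 protein, soluble apoE and DEA-soluble Aβ, and plasma and liver were assayed for triglycerides. Groups were compared with vehicle by ANOVA.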

[13] = Clearance in rat; format: ADME, organism-based; settings: in vivo
[14] = Half life of compound in rat; format: ADME, organism-based; settings: in vivo
[15] = Half life of compound in rhesus monkey; format: ADME, organism-based, Macaca mulatta; settings: in vivo
Rattus norvegicus [16] = experiment: Toxicity in Wistar Han rat assessed as change in plasma triglyceride level at 100 mg/kg, sc dosed for 4 days […]; format: organism-based; settings: in vivo, 96 h
[17] = Oral bioavailability in rhesus monkey; format: ADME, organism-based, Macaca mulatta; settings: in vivo
Mus musculus [18] = experiment: Reversal of hyperlocomotary behavior in Tg2576 transgenic mouse at 50 mg/kg, sc dosed for 16 days by open field test; format: functional, organism-based
Summary of the method: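 Mice from the three-week subcutaneous study were tested in the open field for locomotor activity after 16 days of dosing. Wild-type mice were included for comparison.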

Mus musculus [19] = experiment: Activation of LXR in Tg2576 transgenic mouse assessed decrease in DEA-soluble amyloid-beta level in brain at 50 mg/kg, sc dosed for 3 weeks; format: functional; settings: 504 h; summary of the method: as §6
Mus musculus [20] = experiment: Activation of LXR in Tg2576 transgenic mouse assessed increase in soluble apoE level in brain at 50 mg/kg, sc dosed for 3 weeks; format: functional, organism-based; summary of the method: as §6
[21] = target: T3, Oxysterols receptor LXR-beta (Homo sapiens); experiment: Agonist activity at GST-tagged LXRbeta-LBD (unknown origin) by LanthaScreen TR-FRET liver X receptor coactivator assay relative to T1317
Summary of the method: (§7)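 Cofactor recruitment assay using the ligand binding domains of LXRβ or LXRα. The read-out was EC50 and Emax, with Emax relative to a full agonist control.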

Mus musculus [22] = experiment: Reversal of hyperlocomotary behavior in Tg2576 transgenic mouse at 50 mg/kg, sc administered as single dose 4 hrs before test by open field test; format: functional, organism-based
Summary of the method: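 A single subcutaneous dose was given 4 h before the open-field locomotor test.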

[23] = Oral bioavailability in rat; format: ADME, organism-based; settings: in vivo
Mus musculus [24] = experiment: Activation of LXR in Tg2576 transgenic mouse assessed increase in brain ABCA1 level at 50 mg/kg, sc dosed for 3 weeks by western blotting method; format: functional, organism-based; summary of the method: as §6
[25] = Clearance in rhesus monkey; format: ADME, organism-based, Macaca mulatta; settings: in vivo
P-gp [26] = experiment: Efflux ratio in MDCK cells expressing human P-gp assessed as ratio of permeability across basolateral to apical side over apical to basolateral side; format: ADME, cell-based, Canis lupus familiaris; settings: dog, MDCK-MDR1
Rattus norvegicus [27] = experiment: Increase in apoE level in CSF of Wistar Han rat at 100 mg/kg, sc dosed for 4 days by western blotting method; format: functional, organism-based
Summary of the method: (§8)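 Rats were dosed subcutaneously for 4 days, and apoE and Aβ were then measured in CSF.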

[28] = target: T4, Oxysterols receptor LXR-beta; experiment: Agonist activity at GST-tagged LXRbeta-LBD (unknown origin) by LanthaScreen TR-FRET liver X receptor coactivator assay; summary of the method: as §7
[29] = Cmax in rhesus monkey at 20 mg/kg, po administered for 2 weeks; format: ADME, organism-based, Macaca mulatta; set-up: dose 20 mg/kg, route oral; settings: in vivo
Summary of the method: (§9)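 Cmax was estimated across a 2-week once-daily oral dosing study in rhesus monkeys.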

Rhesus monkey [30] = experiment: Increase in LDL cholesterol level in rhesus monkey at 10 to 20 mg/kg, po qd for 2 weeks; format: ADME, organism-based, Macaca mulatta; settings: in vivo, 336 h; summary of the method: as §5
[31] = Volume of distribution at steady state in rat; format: ADME, organism-based; settings: in vivo, read-out: Vdss
Rattus norvegicus [32] = experiment: Toxicity in Wistar Han rat assessed as change in liver triglyceride level at 100 mg/kg, sc dosed for 4 days […]; format: organism-based; settings: in vivo, 96 h
Mus musculus [33] = experiment: Toxicity in wild-type mouse assessed as effect on locomotary behavior at 50 mg/kg, sc dosed for 16 days mins by open field test; format: organism-based; settings: in vivo, 384 h
Summary of the method: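 Wild-type mice were part of a three-week subcutaneous dosing study that also included Tg2576 transgenic mice. Locomotor activity was scored in an open-field arena after 16 days of dosing.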

Rhesus monkey [34] = experiment: Increase in amyloid beta42 in CSF of rhesus monkey at 20 mg/kg, po administered for 2 weeks; format: functional, Macaca mulatta
[35] = Apparent permeability of compound in MDCK cells; format: ADME, cell-based, Canis lupus familiaris; settings: dog
Mus musculus [36] = experiment: Toxicity in Tg2576 transgenic mouse assessed as change in liver triglyceride level at 50 mg/kg, sc dosed for 3 weeks; format: organism-based; settings: in vivo, 504 h; summary of the method: as §6
[37] = Cmax in rhesus monkey at 10 mg/kg, po administered for 2 weeks; format: ADME, organism-based, Macaca mulatta; set-up: dose 10 mg/kg, route oral; settings: in vivo; summary of the method: as §9
[38] = target: T1, Oxysterols receptor LXR-alpha (Homo sapiens); experiment: (§10) Partial agonist activity at GST-tagged LXRalpha-LBD (unknown origin) by LanthaScreen TR-FRET liver X receptor coactivator assay; summary of the method: as §7
[39] = target: T2, Oxysterols receptor LXR-alpha; experiment: as §10; summary of the method: as §7
Rhesus monkey [40] = experiment: Increase in lipid level in liver of rhesus monkey at 10 to 20 mg/kg, po qd for 2 weeks; format: ADME, organism-based, Macaca mulatta; settings: in vivo, 336 h
Rhesus monkey [41] = experiment: Upregulation of CETP in rhesus monkey at 20 mg/kg, po qd for 2 weeks relative to control; format: ADME, organism-based; settings: Macaca mulatta, 336 h, read-out: FC
[42] = Protein binding in rat plasma; format: ADME, cell-free; settings: read-out: PPB (converted)
Rhesus monkey [43] = experiment: Increase in hepatic fat content in rhesus monkey at 10 and 20 mg/kg, po qd for 2 weeks by magnetic resonance spectroscopic imaging method relative to vehicle control; format: ADME, organism-based, Macaca mulatta; settings: in vivo, 336 h
Rattus norvegicus [44] = experiment: Increase in amyloid beta level in CSF of Wistar Han rat at 100 mg/kg, sc dosed for 4 days by western blotting method; format: functional, organism-based; summary of the method: as §8
[45] = Ratio of drug uptake in brain to plasma in rat; format: ADME, cell-free; settings: brain and plasma, read-out: BPR
[46] = target: T1, Oxysterols receptor LXR-alpha (Homo sapiens); experiment: Agonist activity at GST-tagged LXRalpha-LBD (unknown origin) by LanthaScreen TR-FRET liver X receptor coactivator assay T1317; summary of the method: as §7
Rhesus monkey [47] = experiment: Increase in apoE level in CSF of rhesus monkey at 10 and 20 mg/kg, po administered for 2 weeks by apoE ELISA relative to control; format: functional, Macaca mulatta
Summary of the method: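 Rhesus monkeys were dosed orally once daily for 2 weeks after randomisation on baseline lipids, liver enzymes and liver fat. CSF was taken by lumbar puncture at baseline and at trough after the last dose, and apoE was measured against baseline.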

P-gp [48] = experiment: Efflux ratio in MDCK cells expressing rat P-gp assessed as ratio of permeability across basolateral to apical side over apical to basolateral side; format: ADME, cell-based, Canis lupus familiaris; settings: dog, MDCK-MDR1
[49] = Volume of distribution at steady state in rhesus monkey; format: ADME, organism-based, Macaca mulatta; settings: in vivo, read-out: Vdss

CC(C)[C@](O)(C(=O)N1CCC(C2CCN(c3ccc(C(=O)N(C)C)c(Cl)c3)CC2)CC1)C(F)(F)F
Emax [1]: 31% | EC50 [2]: 2000 nM | Emax [3]: 117% | EC50 [4]: 840 nM

CC(C)[C@@](O)(C(=O)N1CCC(C2CCN(c3ccc(C(=O)N(C)C)c(Cl)c3)CC2)CC1)C(F)(F)F
Activity (Rhesus monkey [5]): Non-toxic | Emax [6]: 31% | EC50 [7]: 830 nM | solubility [8]: 205 µM (≈ 106 µg/mL) | fraction unbound [9]: 0.007 | Activity (Rhesus monkey [10]): 25% | Activity (Rhesus monkey [11]): Toxic | Activity (Mus musculus [12]): Non-toxic | clearance [13]: 87 mL/min/kg | half-life [14]: 2.9 h | half-life [15]: 2 h | Activity (Rattus norvegicus [16]): Non-toxic | bioavailability [17]: 77% | Activity (Mus musculus [18]): Active | inhibition in vivo at 50 mg/kg (Mus musculus [19]): 28% | Activity (Mus musculus [20]): Active | Emax [21]: 103% | Activity (Mus musculus [22]): inactive | bioavailability [23]: 71% | Activity (Mus musculus [24]): Active | clearance [25]: 18 mL/min/kg | efflux ratio (P-gp [26]): 0.6 | Activity (Rattus norvegicus [27]): Active | EC50 [28]: 30 nM | Cmax [29]: 18 µM | Activity (Rhesus monkey [30]): Toxic | Vd [31]: 8.8 L/kg | Activity (Rattus norvegicus [32]): Non-toxic | Activity (Mus musculus [33]): Non-toxic | Activity (Rhesus monkey [34]): 25% | Papp [35]: 24 ×10⁻⁶ cm/s | Activity (Mus musculus [36]): Non-toxic | Cmax [37]: 1 µM | Emax [38]: 49% | EC50 [39]: 1900 nM | Activity (Rhesus monkey [40]): Non-toxic | fold induction at 20 mg/kg (Rhesus monkey [41]): 2.8 | fraction unbound [42]: 0.018 | Activity (Rhesus monkey [43]): Non-toxic | Activity (Rattus norvegicus [44]): Active | Kp [45]: 0.62 | Emax [46]: 49% | fold change (FC) (Rhesus monkey [47]): 3 | efflux ratio (P-gp [48]): 0.8 | Vd [49]: 2.7 L/kg
